Bioassay records as filed in PubChem.
GPR7 antag – antagonists of human GPR7 (neuropeptides B/W receptor 1). P48145. GPR7-expressing cells, fluorescence antagonist assay. inhibition, % at 4.4 µM. actives 1.1% (n = 290,000); in the data active = inhibition above about 16%, passing the limit was not always enough;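 also: cells stimulated with the agonist NPW; 0% = agonist with vehicle and 100% = vehicle without agonist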
Target sequence (P48145 whole entry, looked up): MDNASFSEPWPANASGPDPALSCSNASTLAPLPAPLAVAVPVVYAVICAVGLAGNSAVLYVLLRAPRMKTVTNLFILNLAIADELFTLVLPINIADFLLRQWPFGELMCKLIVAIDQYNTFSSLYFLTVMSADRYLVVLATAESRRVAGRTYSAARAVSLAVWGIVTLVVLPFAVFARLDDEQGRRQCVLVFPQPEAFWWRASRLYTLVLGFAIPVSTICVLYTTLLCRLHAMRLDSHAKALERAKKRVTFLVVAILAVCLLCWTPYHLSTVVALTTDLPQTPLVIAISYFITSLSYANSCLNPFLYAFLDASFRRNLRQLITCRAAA
CHO parental Ca – counter-screen for OX1R antagonists: effect in parental CHO cells | parental CHO-K1, ATP-induced calcium, Fluo-8 fluorescence | inhibition, % at 5.6 µM | actives 0.63% (n = 330,000) | AID 463079;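 active = inhibition above that plate's mean sample inhibition plus 3 SD, cut at about 26% in these data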;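 also: 0% = ATP-challenged DMSO wells and 100% = DMSO wells without ATP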
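Assay system – parental CHO cells · Reagent – ATP stimulus · Detection – intracellular calcium via Fluo-8 no-wash fluorescent dye · Evaluation – percent inhibition of ATP-evoked calcium rise, normalized to controls · Controls – ATP wells versus no-ATP DMSO wells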
TAAR1 antag – human TAAR1 antagonism; inhibition, % at 3 µM; actives 1.5% (n = 360,000); AID 624466; Q96RJ0; CHO RD-HGA16 TAAR1, Fluo-8 calcium fluorescence, antagonist;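 active = inhibition above a per-plate cutoff, the mean inhibition of test compounds on that plate plus 3 SD, cut at about 49% in these data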;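 also: 0% = DMSO plus EC80 beta-PEA response and 100% = DMSO alone without agonist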
Target sequence (Q96RJ0 whole entry, looked up): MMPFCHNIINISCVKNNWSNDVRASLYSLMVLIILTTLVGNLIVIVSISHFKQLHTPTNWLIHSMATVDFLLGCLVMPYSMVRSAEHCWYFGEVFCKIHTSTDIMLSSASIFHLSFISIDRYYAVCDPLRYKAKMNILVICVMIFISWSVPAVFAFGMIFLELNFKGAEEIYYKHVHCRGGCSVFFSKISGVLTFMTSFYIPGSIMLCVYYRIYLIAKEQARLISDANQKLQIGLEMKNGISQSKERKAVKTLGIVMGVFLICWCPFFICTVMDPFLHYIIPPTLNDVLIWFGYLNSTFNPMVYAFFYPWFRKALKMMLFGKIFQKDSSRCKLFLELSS
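test system = CHO RD-HGA16 cells bearing hTAAR1 | replication = singlicate | controls = DMSO-only wells and EC80 β-PEA-stimulated wells | reagent = EC80 β-phenethylamine stimulus | read-out basis = percent inhibition of PEA-evoked calcium signal, max/basal emission ratio | schedule = seeding 17-24 h prior, 75-min 37 °C, 30-min RT dye loading | signal = kinetic Fluo-8 calcium fluorescence measurement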
OX1R antag-1 – antagonists of human orexin 1 receptor (OX1R); OX1R-expressing cells, FRET antagonist read-out; inhibition, % at 6.6 µM; AID 485270; O43613; actives 1.8% (n = 330,000); in the data active = inhibition mostly above about 38%, no sharp cut-off; inactive = mostly below about 40%;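 also: 0% = agonist challenge alone and 100% = reference antagonist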
TAAR1 agonist – human TAAR1 agonism; Q96RJ0; CHO RD-HGA16 TAAR1, Fluo-8 calcium fluorescence; vehicle wells 0%, saturating PEA agonist 100%; activation, % at 3 µM; actives 0.99% (n = 360,000); AID 624467;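 active = activation above the mean activation of all test compounds in the run plus 3 SD, cut at about 38% in these data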
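test system = CHO RD-HGA16 cells carrying human TAAR1 plus Gα16 | schedule = 17-24 h seeding, 75 min 37 °C dye, 30 min RT | compound dosing = 3 µM single concentration | control set = DMSO and PEA EC100 | replicates = n 1 | signal = Fluo-8 fluorescence, 5 s baseline then 140 s kinetic read | measure = percent activation vs PEA EC100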
OX1R antag-2 – human HCRTR1 antagonism; O43613; CHO/OX1R cells, Fluo-8 calcium fluorescence, orexin A; inhibition, % at 5 µM; actives 0.43% (n = 330,000); AID 434989;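 active = inhibition above its plate's threshold, mean inhibition of all tested compounds on the plate plus 3 SD, cut at about 37% in these data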;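 also: 0% = orexin A challenge wells and 100% = SB-334867-A antagonist wells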
GPR7 antag conf – confirmation of human GPR7 antagonists; shares compounds with GPR7 antag; GPR7-expressing cells, calcium fluorescence antagonist mode; inhibition, % at 4.4 µM; actives 52% (n = 2,400); AID 1952; in the data active = inhibition above about 24%;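 also: stimulated with the GPR7 agonist NPW; 0% = agonist plus vehicle and 100% = vehicle alone without agonist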
MCHR1 antagonist – counter-screen for GPR7 antagonists: antagonists of human MCHR1; shares compounds with GPR7 antag; MCHR1-expressing cells, fluorescence antagonist assay; inhibition, % at 4.4 µM; actives 62% (n = 2,400); AID 2148; in the data active = inhibition above about 22%;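 also: 0% = vehicle with agonist and 100% = vehicle without agonist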
* = called active by the depositor. This is a sample that favours compounds with a hit; in the whole collection about 4.6% have one here.

Screening CS(=O)(=O)N(Cc1ccc(C(=O)N2CCc3ccccc3C2)cc1)c1ccccc1 returned GPR7 antag 11, CHO parental Ca -22, TAAR1 antag 1, OX1R antag-1 21, TAAR1 agonist 25 and OX1R antag-2 -21.
For O=C(NCc1ccc2c(c1)OCO2)C(=O)NCC1OCCN1S(=O)(=O)c1ccc(Br)cc1 (configuration not stated) the results were GPR7 antag 29*, CHO parental Ca -10, TAAR1 antag 2, OX1R antag-1 7, TAAR1 agonist 3, OX1R antag-2 -3, GPR7 antag conf 22 and MCHR1 antagonist 40*.
For CC1(c2ccc3c(c2)OCCO3)NC(=O)N(CC(=O)c2ccc[nH]2)C1=O (configuration not stated) the results were CHO parental Ca 0, TAAR1 antag 5, OX1R antag-1 1, TAAR1 agonist 7 and OX1R antag-2 -10.
For COc1cc(NC(=O)c2ccno2)cc(C(=O)Nc2cccc(C(F)(F)F)c2)c1 the results were CHO parental Ca 27, TAAR1 antag 38, OX1R antag-1 18, TAAR1 agonist 18 and OX1R antag-2 15.
`Cc1nc2ccc(Cl)cc2n1C` gave TAAR1 antag -38 and TAAR1 agonist 0.
Screening COCc1cc(C)nc(SCc2ccccc2Cl)c1C#N returned GPR7 antag -8, CHO parental Ca -11, TAAR1 antag 8, OX1R antag-1 -3, TAAR1 agonist 1 and OX1R antag-2 -27.
COc1ccc(CNS(=O)(=O)c2ccc(S(=O)(=O)NC3CC3)cc2)cc1 was read as GPR7 antag 27*, CHO parental Ca -1, TAAR1 antag 6, OX1R antag-1 11, TAAR1 agonist 6, OX1R antag-2 7, GPR7 antag conf 4 and MCHR1 antagonist 2.
Screening Cc1cccc(NC(=O)C2(c3ccc([N+](=O)[O-])cc3)CCCC2)c1 returned GPR7 antag 33*, CHO parental Ca 36*, TAAR1 antag 0, OX1R antag-1 27, TAAR1 agonist 48*, OX1R antag-2 41, GPR7 antag conf 36* and MCHR1 antagonist 36*.
O=S(=O)(NCCCSc1ccccc1)c1ccccc1F was read as GPR7 antag 25*, CHO parental Ca -12, TAAR1 antag -12, OX1R antag-1 30, TAAR1 agonist 4, OX1R antag-2 -23, GPR7 antag conf -4 and MCHR1 antagonist 6.
COc1ccc(-c2cc(=O)n(CCC#N)[nH]2)cc1 was read as GPR7 antag -7, CHO parental Ca 4, TAAR1 antag -30, OX1R antag-1 17, TAAR1 agonist 0 and OX1R antag-2 3.
`COc1ccc(OCC(O)Cn2c(=N)n(CCN3CCCCC3)c3ccccc32)cc1` (configuration not stated) gave GPR7 antag 29*, CHO parental Ca -12, TAAR1 antag -13, OX1R antag-1 14, TAAR1 agonist 6, OX1R antag-2 -45, GPR7 antag conf 14 and MCHR1 antagonist 23*.
N#Cc1ccccc1COC(=O)CCN=C1NS(=O)(=O)c2ccccc21 was read as CHO parental Ca -4, TAAR1 antag 5, OX1R antag-1 2, TAAR1 agonist 5 and OX1R antag-2 -6.
`Cc1cc(OCC(=O)Nc2ccncc2)ccc1Br` gave GPR7 antag 23*, CHO parental Ca 41*, TAAR1 antag 14, OX1R antag-1 49, TAAR1 agonist 12, OX1R antag-2 48*, GPR7 antag conf 36* and MCHR1 antagonist 50*.
`Cc1ccnc(Nc2nc(-c3ccc(O)c(O)c3)cs2)c1` gave GPR7 antag 41*, CHO parental Ca 11, TAAR1 antag 14, OX1R antag-1 10, TAAR1 agonist 1, OX1R antag-2 12, GPR7 antag conf 57* and MCHR1 antagonist 48*.
COCCNC(=O)Cn1c(=O)n(CCCCCC(=O)NCc2ccc3c(c2)OCO3)c(=O)c2sccc21 was read as GPR7 antag 29*, CHO parental Ca -13, OX1R antag-1 7, OX1R antag-2 -13, GPR7 antag conf -7 and MCHR1 antagonist -4.
Screening C=CCN=C1NC(c2cccc(F)c2)C(C(=O)OC)=C(C)N1C (configuration not stated) returned TAAR1 antag 1 and TAAR1 agonist 0.
CC(Oc1ccc(NC(=O)c2ccco2)cc1)C(=O)N1c2ccccc2CC1C (configuration not stated) was read as GPR7 antag 35*, CHO parental Ca -12, TAAR1 antag -11, OX1R antag-1 25, TAAR1 agonist 1, OX1R antag-2 -25, GPR7 antag conf 14 and MCHR1 antagonist 19.
For COc1ccc(C(=O)N2CCCCC2c2cc(C(=O)NCc3cccnc3)no2)cc1 (configuration not stated) the results were TAAR1 antag -6 and TAAR1 agonist 0.
For COC(=O)c1ccc(NC(=O)Nc2cccc(F)c2)cc1 the results were GPR7 antag 32*, CHO parental Ca 23, TAAR1 antag 4, OX1R antag-1 55, TAAR1 agonist 39*, OX1R antag-2 -3, GPR7 antag conf 54* and MCHR1 antagonist 65*.
For O=[N+]([O-])c1ccc(NC(=S)NCCc2ccc(F)cc2)cc1 the results were GPR7 antag 33*, CHO parental Ca 34*, TAAR1 antag 28, OX1R antag-1 65*, TAAR1 agonist 10, OX1R antag-2 48*, GPR7 antag conf 75* and MCHR1 antagonist 67*.
`Clc1ccc2c(-c3ccccc3)nc(-c3cccs3)nc2c1` gave TAAR1 antag 6 and TAAR1 agonist 0.
Screening COc1ccc(NC(=S)N(Cc2ccc(C)cc2)Cc2ccccn2)cc1 returned GPR7 antag 25*, CHO parental Ca 0, TAAR1 antag -30, OX1R antag-1 28, TAAR1 agonist -1, OX1R antag-2 -12, GPR7 antag conf -8 and MCHR1 antagonist 18.
Cc1c(C(N)=O)sc2ncn(CC(=O)N(C)C3CCCCC3)c(=O)c12 was read as GPR7 antag -1, CHO parental Ca -9, TAAR1 antag -6, OX1R antag-1 14, TAAR1 agonist 0 and OX1R antag-2 -7.
